Laboratory results: ChEMBL document CHEMBL4251640, “Antimalarial naphthoquinones. Synthesis via click chemistry, in vitro activity, docking to PfDHODH and SAR of lapachol-based compounds” (Eur J Med Chem, 2018)

Columns and labels:
[1] = system: Plasmodium falciparum; assay: Antimalarial activity against chloroquine-resistant/mefloquine-sensitive Plasmodium falciparum W2 ring stage forms infected in human erythrocytes assessed as reduction in parasite growth after 48 hrs by parasite LDH release assay; type: functional, organism-based; settings: W2, 48 h
In short: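 Sorbitol-synchronized ring-stage parasites in human erythrocytes (culture kept at 37 °C, candle jar, RPMI with hypoxanthine, HEPES, 10% human plasma) plated at 2% parasitemia, 1% hematocrit with drugs diluted from DMSO stock. Incubated 48 h, frozen -20 °C 24 h, thawed. Lysate given Malstat plus NBT/PES for 1 h at 37 °C in the dark, A570 read. Triplicates. IC50 from sigmoidal dose-response fit versus drug-free controls.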

[2] = Cytotoxicity against human HepG2 cells assessed as reduction in cell viability after 24 hrs by MTT assay; type: cell-based
In short: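 HepG2 hepatoma cells kept at 37 °C, 5% CO2 in RPMI 1640 with 5% FBS, penicillin and streptomycin; trypsinized and plated in 96-well plates. Samples diluted in medium at 0.02% DMSO final, four serial concentrations; 24 h at 37 °C, then MTT (5 mg/ml in PBS) 90 min, formazan dissolved in DMSO, absorbance 570 nm. Duplicate; CC50 = concentration killing 50% of cells.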

[3] = Selectivity index, CC50 for human HepG2 cells to IC50 for chloroquine-resistant/mefloquine-sensitive Plasmodium falciparum W2 ring stage forms; type: toxicity; settings: read-out: Ratio CC50/IC50
In short: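 HepG2 cytotoxicity: cells in RPMI 1640 with 5% FBS, trypsinized and plated. Compounds at 0.02% DMSO final, four serial-dilution concentrations, 24 h at 37 °C. MTT added for 90 min, formazan dissolved in DMSO, read at 570 nm. Duplicates. CC50 taken as the concentration killing 50% of cells. SI = CC50/IC50 against W2, with IC50 from the 48 h pLDH assay.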

Row | Compound | IC50 [1] [µM] | CC50 at 24 h [2] [µM] | selectivity ratio [3]
1 | CC(C)=CCC1=C(OCc2cn(-c3ccc(S(N)(=O)=O)cc3)nn2)C(=O)c2ccccc2C1=O | > 105 | 483 | < 4.6
2 | CC(C)=CCC1=C(OCc2cn(-c3ccccc3)nn2)C(=O)c2ccccc2C1=O | 19.1 | 100 | 5.2
3 | CC(C)=CCC1=C(OCc2cn(-c3ccccc3C)nn2)C(=O)c2ccccc2C1=O | 18.8 to 19.4 | 256 | 13.6
4 | CC(C)=CCC1=C(OCc2cn(-c3cccc(F)c3)nn2)C(=O)c2ccccc2C1=O | 8.4 | 265 | 31.5
5 | CC(C)=CCC1=C(OCc2cn(-c3cccnc3)nn2)C(=O)c2ccccc2C1=O | 5.2 | 1030 | 198
6 | COc1cc([N+](=O)[O-])ccc1-n1cc(COC2=C(CC=C(C)C)C(=O)c3ccccc3C2=O)nn1 | 4.1 | 701 | 171
7 | CC(C)=CCC1=C(OCc2cn(C3C[C@@H](CO)O[C@H]3n3cc(C)c(=O)[nH]c3=O)nn2)C(=O)c2ccccc2C1=O (stereo partly specified) | 13.6 | 60.7 | 4.5
8 | COc1ccc(-n2cc(COC3=C(CC=C(C)C)C(=O)c4ccccc4C3=O)nn2)c([N+](=O)[O-])c1 | 8.2 | 532 | 64.8
9 | CC(C)=CCC1=C(O)C(=O)c2ccccc2C1=O [LAPACHOL] | 124 | > 4130 | > 33.4
10 | CC(C)=CCC1=C(OCc2cn(-c3ccc(C#N)cc3)nn2)C(=O)c2ccccc2C1=O | 8.4 | 707 | 84.2
11 | CCN(CC)CCCC(C)Nc1ccnc2cc(Cl)ccc12 (stereo unspecified) [CHLOROQUINE] |  | 393 | 
12 | CC(C)=CCC1=C(OCc2cn(-c3ccc(Cl)cc3)nn2)C(=O)c2ccccc2C1=O | 9.8 | 1150 | 118
13 | C#CCOC1=C(CC=C(C)C)C(=O)c2ccccc2C1=O | 8.2 | 924 | 113
14 | CC(C)=CCC1=C(OCc2cn(-c3ccnc4cc(Cl)ccc34)nn2)C(=O)c2ccccc2C1=O | 15.1 | 1940 | 129
15 | CC(C)=CCC1=C(OCc2cn(C3CCN(C(=O)OC(C)(C)C)CC3)nn2)C(=O)c2ccccc2C1=O | 4 | 136 | 34
16 | CC(C)=CCC1=C(OCc2cn(C3CCNCC3)nn2)C(=O)c2ccccc2C1=O | 4.6 | 570 | 124
17 | CC(C)=CCC1=C(OCc2cn(-c3ccc([N+](=O)[O-])cc3)nn2)C(=O)c2ccccc2C1=O | 11.7 | 540 | 46.1
18 | CC(C)=CCC1=C(OCc2cn(Cc3ccccn3)nn2)C(=O)c2ccccc2C1=O | 8.7 | 658 | 75.6
19 | COc1ccc(-n2cc(COC3=C(CC=C(C)C)C(=O)c4ccccc4C3=O)nn2)cc1 | 14.2 | 200 | 14.1
20 | CC(C)=CCC1=C(OCc2cn(Cc3ccccc3)nn2)C(=O)c2ccccc2C1=O | 7.8 | 414 | 53
21 | O=C1C(O)=C([C@H]2CC[C@H](c3ccc(Cl)cc3)CC2)C(=O)c2ccccc21 [ATOVAQUONE] | 0.00122 | > 40 | > 328
